SUMO Mot1 rescue: yeast Mot1-301 growth rescue at high temperature, primary screen, SUMOylation pathway inhibitor project, S. cerevisiae, ATP luminescence, 38.5C; S. cerevisiae Mot1-301 growth rescue; percent above DMSO median, 100 means doubled; growth rescue, % at 18.8 µM; 1% of 320,000 active; AID 2716, 2010;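 active = every valid replicate shows activation above 250% relative to neutral control wells; inactive = the rest, any valid replicate at or below 250%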
ARFGAP1 inhibitor: inhibitors of rat ARFGAP1 GAP activity, primary screen, biochemical, fluorescence polarization, GDP tracer | AID 651572, 2012 | Arfgap1-stimulated ARF1 GTP hydrolysis, GDP FP detection | 0.26% of 360,000 active | inhibition, % at 16.5 µM | ADP-ribosylation factor GTPase-activating protein 1 (Rattus norvegicus), Q62848;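 active = inhibition above a per-plate limit, mean inhibition of low control wells plus 3 SD, cut at about 25% in these data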
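Material – truncated rat Arfgap1 GAP domain · Buffer or medium – HEPES-based buffer, pH 7.5 · Reagent – human ARF1(Δ1-17)-GTP substrate · Dosing – 16.5 µM single point, 1.26% DMSO · Schedule – GTP hydrolysis reaction 2 h at 25 °C · Technique – GDP detection by fluorescence polarization · Benchmarks – No-Arfgap1 wells (100%) versus DMSO full-reaction wells (0%) · Repeats – single replicate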
Statin myotox sup: suppressors of statin myotoxicity in C2C12 myotubes, primary screen, cell-based, single point, plate reader | C2C12 myotubes + simvastatin, ATP luminescence, 48 h; scaled: DMSO 0, geranylgeraniol control 100 | rescue of ATP level, % at 7.49 µM | 0.78% of 330,000 active | AID 602340, 2012;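 active = mean ATP rescue above about 67%, or every replicate alone reaching that limit, limit read from the data, passing the limit was not always enough; inconclusive = no clear call, values can overlap the other calls; inactive = mean under the limit and some replicate under it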;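 also: myotubes were challenged with 10 µM simvastatin during compound exposure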
APOBEC3A inh: APOBEC3A ssDNA deaminase inhibitors, primary screen, selectivity assay for APOBEC3G inhibitor project, biochemical, FAM/TAMRA oligo cleavage fluorescence | AID 493011, 2011 | 0.41% of 330,000 active | inhibition, % at 20 µM | recombinant A3A, FAM/TAMRA ssDNA deamination fluorescence | DNA dC->dU-editing enzyme APOBEC-3A (Homo sapiens), P31941;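 active = at least 40% inhibition at 20 µM here, with at most 30% in a related deaminase screen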
Target sequence (P31941 whole entry, looked up): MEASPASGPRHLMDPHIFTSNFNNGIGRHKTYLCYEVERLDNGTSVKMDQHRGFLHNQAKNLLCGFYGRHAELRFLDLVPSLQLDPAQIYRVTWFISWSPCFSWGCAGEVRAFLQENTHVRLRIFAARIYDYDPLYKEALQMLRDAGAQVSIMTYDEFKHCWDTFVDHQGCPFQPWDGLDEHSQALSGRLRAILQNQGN
APOBEC3G inh: APOBEC3G DNA deaminase inhibitors, primary screen, biochemical, fluorescence, single-stranded DNA substrate, uHTS; DNA dC->dU-editing enzyme APOBEC-3G (Homo sapiens), Q9HC16; recombinant A3G, ssDNA deamination FAM/TAMRA fluorescence; 0.28% of 330,000 active; inhibition, % at 20 µM;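 active = inhibition of at least 40% at 20 µM, with no more than 30% in the related APOBEC3A deaminase screen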
ASAP1 GAP inh: inhibitors of human ASAP1 ArfGAP activity, primary screen, biochemical, fluorescence polarization; 0.19% of 360,000 active; ASAP1-stimulated ARF1 GTP hydrolysis, GDP FP detection; inhibition, % at 16.5 µM; Arf-GAP with SH3 domain, ANK repeat and PH domain-containing protein 1 (Homo sapiens), …; in the data active = inhibition above about 25%
ARFGAP1 inh conf: ARFGAP1 inhibitor hit confirmation, biochemical, fluorescence polarization, triplicate | shares compounds with ARFGAP1 inhibitor | 30% of 890 active | ARFGAP1-stimulated ARF1 GTP hydrolysis, GDP tracer FP | inhibition, % at 16.5 µM;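 active = average inhibition over triplicates above the hit cutoff set in the earlier primary screen, cut at about 25% in these data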
Target sequence (Q62848 whole entry, looked up): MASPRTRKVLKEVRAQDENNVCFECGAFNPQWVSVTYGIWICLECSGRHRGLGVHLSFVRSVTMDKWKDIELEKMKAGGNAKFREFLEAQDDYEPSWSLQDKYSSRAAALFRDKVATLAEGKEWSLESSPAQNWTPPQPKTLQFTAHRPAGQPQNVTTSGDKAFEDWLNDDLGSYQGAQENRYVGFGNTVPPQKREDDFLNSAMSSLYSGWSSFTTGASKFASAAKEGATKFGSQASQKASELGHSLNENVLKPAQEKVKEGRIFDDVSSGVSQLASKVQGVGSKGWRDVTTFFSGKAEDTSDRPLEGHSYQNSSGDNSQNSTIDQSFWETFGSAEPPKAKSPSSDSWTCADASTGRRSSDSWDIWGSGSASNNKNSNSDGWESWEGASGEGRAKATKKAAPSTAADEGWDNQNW
Hits are given with their value. This is a sample that favours compounds with a hit; in the whole collection about 2.1% have one here.

Results for CN1C(=O)c2cc(NC(=O)C3CCCC3)ccc2OC[C@H]2O[C@@H](CC(=O)Nc3ccccc3)CC[C@H]21 ?
Statin myotox sup: inactive

Results for CN(C)CCOC(c1ccccc1)c1ccccc1 ?
SUMO Mot1 rescue: inactive; ARFGAP1 inhibitor: inactive; Statin myotox sup: inactive; APOBEC3A inh: inactive; APOBEC3G inh: inactive; ASAP1 GAP inh: inactive

What do the screens show for `COc1cccc(/C=C(/C#N)c2ccc(F)cc2)c1OCc1cccc(C(=O)O)c1`?
SUMO Mot1 rescue: inactive; ARFGAP1 inhibitor: inactive; APOBEC3A inh: inactive; APOBEC3G inh: inactive; ASAP1 GAP inh: inactive

Results for COc1cccc(/C=N/NC(=O)c2ccc(-c3ccccc3)cc2)c1O ?
SUMO Mot1 rescue: inactive; ARFGAP1 inhibitor: 37; Statin myotox sup: inactive; APOBEC3A inh: inactive; APOBEC3G inh: inactive; ASAP1 GAP inh: inactive; ARFGAP1 inh conf: 30

Results for CN1CCN(C(=O)C[C@@H]2C[C@@H]3c4cc(NC(=O)Nc5ccc(C(F)(F)F)cc5)ccc4O[C@@H]3[C@@H](CO)O2)CC1 ?
Statin myotox sup: inactive

What do the screens show for `O=C(C[C@@H]1C=C[C@H](NC(=O)Nc2cc(F)ccc2F)[C@@H](CO)O1)Nc1ccc(-c2ccccc2)cc1`?
Statin myotox sup: inactive

What do the screens show for `O=C(NCc1cccnc1)c1ccc(COc2ccc(Cl)cc2)cc1`?
SUMO Mot1 rescue: inactive; ARFGAP1 inhibitor: 28; Statin myotox sup: inactive; APOBEC3A inh: inactive; APOBEC3G inh: inactive; ASAP1 GAP inh: inactive; ARFGAP1 inh conf: inactive

How did COc1ccc(Cl)c(-c2cc(C(=O)Nc3ccccc3)[nH]n2)c1 do in these assays?
ARFGAP1 inhibitor: 25; Statin myotox sup: inactive; ASAP1 GAP inh: inactive; ARFGAP1 inh conf: inactive

How did Nc1cccc(C(=O)Nc2ccc3nc(-c4cccnc4)[nH]c3c2)c1 do in these assays?
SUMO Mot1 rescue: inactive; ARFGAP1 inhibitor: 29; APOBEC3A inh: inactive; APOBEC3G inh: inactive; ASAP1 GAP inh: inactive; ARFGAP1 inh conf: inactive

How did Cc1cc(=O)oc(C)c1C(=O)Nc1cccnc1Cl do in these assays?
SUMO Mot1 rescue: inactive; ARFGAP1 inhibitor: inactive; APOBEC3A inh: inactive; APOBEC3G inh: inactive; ASAP1 GAP inh: inactive

What do the screens show for `Cc1sc2nc(SCC(=O)N3CC(C)OC(C)C3)n(C)c(=O)c2c1C` (centres undefined)?
SUMO Mot1 rescue: inactive; ARFGAP1 inhibitor: 26; Statin myotox sup: inactive; APOBEC3A inh: inactive; APOBEC3G inh: inactive; ASAP1 GAP inh: inactive; ARFGAP1 inh conf: inactive

How did Cc1c(O)ccc2c(O)c(NC(=O)c3ccc4c(c3)CCC(C)(C)O4)c(=O)oc12 do in these assays?
SUMO Mot1 rescue: inactive; ARFGAP1 inhibitor: 40; APOBEC3A inh: inactive; APOBEC3G inh: inactive; ASAP1 GAP inh: inactive; ARFGAP1 inh conf: inactive

Results for CN(C)S(=O)(=O)c1ccc(C(=O)N(c2ccccn2)c2ccccn2)cc1 ?
SUMO Mot1 rescue: inactive; ARFGAP1 inhibitor: 31; Statin myotox sup: inactive; APOBEC3A inh: inactive; APOBEC3G inh: inactive; ASAP1 GAP inh: inactive; ARFGAP1 inh conf: inactive

How did Nn1cnnc1N/N=C\c1ccc(-c2ccccc2[N+](=O)[O-])o1 do in these assays?
ARFGAP1 inhibitor: 27; Statin myotox sup: inactive; ASAP1 GAP inh: inactive; ARFGAP1 inh conf: inactive

Results for Cn1c2ccccc2c(=O)c2ccc(-c3ccc4c(c3)OCO4)cc21 ?
SUMO Mot1 rescue: inactive; ARFGAP1 inhibitor: 37; Statin myotox sup: inactive; APOBEC3A inh: inactive; APOBEC3G inh: inactive; ASAP1 GAP inh: inactive; ARFGAP1 inh conf: 90

How did C[C@@H]1CN([C@@H](C)CO)C(=O)Cc2cc(NC(=O)C3CCCCC3)ccc2O[C@H]1CN(C)C(=O)Nc1ccc(C(F)(F)F)cc1 do in these assays?
Statin myotox sup: inactive

How did CSC1=NSC2=NC(=O)/C(=C/c3coc4ccccc4c3=O)C(=N)N12 do in these assays?
SUMO Mot1 rescue: inactive; ARFGAP1 inhibitor: inactive; Statin myotox sup: inactive; ASAP1 GAP inh: inactive

How did CCCN(CCC)S(=O)(=O)c1cccc(C(=O)Nc2ccc3c(c2)OCO3)c1 do in these assays?
SUMO Mot1 rescue: inactive; ARFGAP1 inhibitor: 47; Statin myotox sup: inactive; APOBEC3A inh: inactive; APOBEC3G inh: inactive; ASAP1 GAP inh: inactive; ARFGAP1 inh conf: inactive

What do the screens show for `Cn1c(=O)c2cc(NC(=O)Nc3cccnc3)ccc2n1Cc1ccc(Cl)cc1`?
ARFGAP1 inhibitor: inactive; Statin myotox sup: inactive; ASAP1 GAP inh: inactive

How did CC(C)CCC(CCNCc1ccccn1)c1ccc(Cl)cc1 (centres undefined) do in these assays?
SUMO Mot1 rescue: inactive; ARFGAP1 inhibitor: 31; Statin myotox sup: inactive; APOBEC3A inh: inactive; APOBEC3G inh: inactive; ASAP1 GAP inh: inactive; ARFGAP1 inh conf: inactive

Results for O=C(N[C@@H]1CC[C@H](CCNS(=O)(=O)c2ccccc2Cl)O[C@H]1CO)c1ccc(F)cc1 ?
Statin myotox sup: inactive

What do the screens show for `O=C(CN(Cc1ccccc1)C(=O)c1ccco1)NCc1ccc(F)cc1`?
ARFGAP1 inhibitor: inactive; APOBEC3A inh: inactive; APOBEC3G inh: inactive; ASAP1 GAP inh: inactive

Results for Cc1ccc(O)c(NC(=O)c2cc(-c3ccc(F)cc3)on2)c1 ?
SUMO Mot1 rescue: inactive; ARFGAP1 inhibitor: inactive; Statin myotox sup: inactive; APOBEC3A inh: inactive; APOBEC3G inh: inactive; ASAP1 GAP inh: inactive

How did COc1ccc(NC(=O)c2cc(-c3ccccc3O)n[nH]2)cc1Cl do in these assays?
SUMO Mot1 rescue: inactive; ARFGAP1 inhibitor: 27; Statin myotox sup: inactive; APOBEC3A inh: inactive; APOBEC3G inh: inactive; ASAP1 GAP inh: inactive; ARFGAP1 inh conf: inactive

How did O=C(Nc1ccc(-c2nc3ccccc3[nH]2)cc1)c1ccc2c(c1)OCO2 do in these assays?
SUMO Mot1 rescue: inactive; ARFGAP1 inhibitor: 26; Statin myotox sup: inactive; APOBEC3A inh: inactive; APOBEC3G inh: inactive; ASAP1 GAP inh: inactive; ARFGAP1 inh conf: 32

What do the screens show for `COC(=O)c1ccc(Nc2nc(-c3ccncc3)nc3ccccc23)cc1`?
SUMO Mot1 rescue: inactive; ARFGAP1 inhibitor: 34; Statin myotox sup: inactive; APOBEC3A inh: inactive; APOBEC3G inh: inactive; ASAP1 GAP inh: inactive; ARFGAP1 inh conf: 34

Assay outcomes as filed in PubChem.
